# High-throughput results deposited in PubChem BioAssay by several laboratories.
# In the library only some 4.8% were active in any assay of this set; here they are far more common.
# PAFAH1B3 inh – PAFAH1B3 enzyme inhibitors, primary screen, biochemical, fluorescence polarization, human | recombinant PAFAH1B3, FP-rhodamine probe | inhibition, % at 3.39 µM | 340,000 tested, 0.28% active;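 active = inhibition above the screen-wide average of all tested compounds plus 3 SD, cut at about 25% in these data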;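 note: 0% = enzyme with DMSO only and 100% = wells lacking PAFAH1B3 protein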
# Target sequence (Q15102 whole entry, looked up): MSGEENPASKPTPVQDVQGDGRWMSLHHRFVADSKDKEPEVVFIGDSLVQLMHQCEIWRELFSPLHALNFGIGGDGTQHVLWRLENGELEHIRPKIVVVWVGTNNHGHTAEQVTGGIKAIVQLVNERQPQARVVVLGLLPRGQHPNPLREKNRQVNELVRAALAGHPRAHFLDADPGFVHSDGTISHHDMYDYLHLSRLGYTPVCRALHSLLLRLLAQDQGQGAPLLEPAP
# pPAFAH inh – pPAFAH enzyme inhibitors, primary screen, biochemical, fluorescence polarization, human. Platelet-activating factor acetylhydrolase (Homo sapiens), Q13093. recombinant pPAFAH, FP-rhodamine probe fluorescence polarization. inhibition, % at 3.39 µM. 330,000 tested, 1.5% active;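 active = inhibition above the mean inhibition across the screen plus 3 SD, cut at about 25% in these data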;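 note: inhibitors block binding of the rhodamine activity-based probe so polarization drops; 0% = enzyme with DMSO and 100% = wells lacking pPAFAH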
# Target sequence (Q13093 whole entry, looked up): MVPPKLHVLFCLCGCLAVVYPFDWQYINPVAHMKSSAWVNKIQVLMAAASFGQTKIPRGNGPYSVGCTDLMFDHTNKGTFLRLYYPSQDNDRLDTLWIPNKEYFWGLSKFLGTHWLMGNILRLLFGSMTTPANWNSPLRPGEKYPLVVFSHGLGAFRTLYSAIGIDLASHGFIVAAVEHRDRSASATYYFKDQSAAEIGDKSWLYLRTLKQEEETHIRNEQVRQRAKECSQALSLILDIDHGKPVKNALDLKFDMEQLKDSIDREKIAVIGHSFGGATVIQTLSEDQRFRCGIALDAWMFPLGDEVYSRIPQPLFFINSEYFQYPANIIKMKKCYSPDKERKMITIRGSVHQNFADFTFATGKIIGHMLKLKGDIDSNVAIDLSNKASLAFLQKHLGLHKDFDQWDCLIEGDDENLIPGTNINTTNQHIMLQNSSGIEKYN
# PAFAH2 FP inh – PAFAH2 enzyme inhibitors, primary screen, biochemical, fluorescence polarization, human; Platelet-activating factor acetylhydrolase 2, cytoplasmic (Homo sapiens), Q99487; recombinant PAFAH2, FP-rhodamine activity probe; inhibition, % at 3.39 µM; 340,000 tested, 0.99% active;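 active = inhibition above the mean over all tested compounds plus 3 SD, cut at about 30% in these data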;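 note: inhibitors block probe labeling of enzyme so polarization drops; 0% = enzyme with DMSO and 100% = wells lacking PAFAH2 protein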
# UCH37 DUB inh – inhibitors of human UCH37 deubiquitinase, primary screen, biochemical, Ub-AMC cleavage, fluorescence. Ubiquitin carboxyl-terminal hydrolase isozyme L5 (Homo sapiens), Q9Y5K5. purified proteasome/UCH37. inhibition, % (no concentration beside the values). 330,000 tested, 0.33% active. AID 588478, 2011;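 active = mean inhibition over replicate wells above about 20%, limit read from the data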;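 note: 0% = compound-free wells with enzyme and 100% = wells lacking proteasome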
#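 Test system – human UCH37 enzyme supplied as purified proteasome complex · Incubation – 30 min preincubation with enzyme, 25 min cleavage at room temperature · Detection – AMC fluorescence from Ub-AMC cleavage, excitation 355 nm, emission 460 nm · Benchmarks – no-proteasome wells (full inhibition) and compound-free wells (no inhibition)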
# GRIN3A LBD mod – binders of NR3A ligand-binding domain, primary screen, biophysical, differential scanning fluorimetry, uHTS; Glutamate receptor ionotropic, NMDA 3A (GRIN3A) ligand-binding domain; NR3A LBD differential scanning fluorimetry, Tm shift; 0% = protein alone, 100% = glycine-bound protein; Tm shift relative to glycine control, % at 25 µM; 340,000 tested, 2.5% active;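 active = melting temperature shift of at least 10% of the positive control shift, at one fixed dose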
# PAFAH1B2 FP inh – PAFAH1B2 enzyme inhibitors, primary screen, biochemical, fluorescence polarization, human; 340,000 tested, 1.2% active; inhibition, % at 3.39 µM; recombinant PAFAH1B2, FP-rhodamine activity probe;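 active = inhibition above the mean of all tested compounds plus 3 SD, cut at about 24% in these data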;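 note: 0% = enzyme with DMSO and 100% = wells lacking PAFAH1B2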
# * hit, by the source's call; i = inactive; . = not tested or not shown.
SMILES,PAFAH1B3 inh,pPAFAH inh,PAFAH2 FP inh,UCH37 DUB inh,GRIN3A LBD mod,PAFAH1B2 FP inh
Cc1ccccc1C(=O)Nc1ccc(C(=O)N/N=C/c2ccc(O)cc2)cc1,3.1,-1.6,1.1,.,28.0*,5.1
Cc1nn(-c2ccccc2)c(C)c1C=Nn1c(-c2ccc(C(C)(C)C)cc2)n[nH]c1=S,.,.,.,7.9,.,.
CN(C)C=NC(=S)Nc1ccc(F)cc1,.,.,.,5.1,.,.
O=C(Nc1nncs1)c1cccc(S(=O)(=O)N2CCc3ccccc32)c1,6.4,2.6,17.2,-0.9,-16.6,16.1
CSc1ccccc1OCc1cc(C(=O)N(C)Cc2ccncn2)no1,-4.2,0.3,-6.1,3.3,-0.9,3.7
N#Cc1c(-c2ccccc2)nc(SCC(=O)Nc2ccc(OC(F)(F)Cl)cc2)[nH]c1=O,13.7,-6.6,-4.0,10.7,8.1,78.9*
COc1ccc(NC(=S)Nc2ccc3snnc3c2)cc1,6.2,1.2,-5.7,0.2,28.4*,1.2
CCOc1ccc(NC(=O)CC2C(=O)N(c3ccc(OC)c(Cl)c3)C(=S)N2C2CC2)cc1 (centres undefined),-0.1,0.9,-4.2,-1.4,24.6*,3.8
Cc1csc(NC(=O)c2cc(-c3ccco3)nc3ccccc23)n1,-1.1,25.2*,-1.6,-28.6,-1.6,-2.6
O=C1C=CC(=O)c2c(O)c(N3CCN(CCO)CC3)c(Cl)c(O)c21,49.5*,.,40.7*,.,-4.4,27.5*
Cc1ccc(S(=O)(=O)N2CCC(C(=O)OCCOc3cccc(C)c3)CC2)cc1,13.1,9.5,20.2,1.1,20.2*,9.0
C=CCn1c(NS(=O)(=O)c2ccccc2)c(S(=O)(=O)c2ccc(C)cc2)c2nc3ccccc3nc21,7.1,9.8,3.5,i,10.8*,2.8
O=C(CSc1nc(-c2ccccc2)c(-c2ccccc2)[nH]1)Nc1ccc2c(c1)OCO2,-4.8,4.1,-4.0,-10.5,13.1*,3.4
CCN(CC)S(=O)(=O)c1cccc(-c2n[nH]c(=S)n2/N=C/c2ccc(Br)cc2)c1,14.1,14.1,14.8,.,22.2*,-0.6
O=S(=O)(NCc1ccccc1)c1ccc(F)cc1Br,10.5,3.8,-12.7,-1.8,0.9,8.6
Oc1ccc(-c2nc3ccc4ccccc4c3c3c2CCC3)cc1O,14.4,32.9*,-26.4,-14.4,13.1*,3.3
COc1cc(C(=O)COC(=O)C2CCN(c3ccc(C(F)(F)F)cn3)CC2)ccc1OC(F)F,4.8,7.5,-2.6,-1.3,11.2*,-0.9
O=C(CCN1CCN(c2ccccc2)CC1)NN=Cc1ccccc1OC(F)F,.,.,.,-11.2,.,.
COc1ccc2ccccc2c1C=Nn1c(C)cc(C)c(C(N)=O)c1=O,.,.,.,12.4,.,.
COc1ccc(Nc2ccc(Nc3ccc(OC)cc3)nn2)cc1,4.4,5.4,2.1,2.1,26.9*,1.4
Cc1ccc(NC(=S)NN=C2CCCCc3ccccc32)cc1,.,.,.,-1.7,.,.
COc1cc2c(cc1NC(=O)Nc1ccc(C)cc1)oc1ccccc12,11.1,6.2,-33.0,-37.5,28.6*,4.8
CCC(=NO)c1c(O)c2c(n(-c3ccccc3)c1=O)CCCC2,.,.,.,0.6,.,.
Cc1ccc(C=Nn2c(C3CCCCC3)n[nH]c2=S)o1,.,.,.,7.0,.,.
Cc1ccc(S(=O)(=O)N2CCC(C(=O)OCCOc3ccccc3)CC2)cc1C,11.3,28.1*,8.9,2.2,2.5,3.6
SMILES,PAFAH1B3 inh,pPAFAH inh,PAFAH2 FP inh,UCH37 DUB inh,GRIN3A LBD mod,PAFAH1B2 FP inh
O=C(Cc1ccccc1)NN=Cc1cc(Br)cc(Br)c1O,.,.,.,-1.4,.,.
O=C(O)c1ccc(C=NNC(=O)C2CC2(c2ccccc2)c2ccccc2)cc1 (centres undefined),.,.,.,1.4,.,.
Nc1c(C=C2C=CC(=O)C=C2)c(=O)nc2snc(SCc3ccccc3)n12,3.0,9.6,0.4,4.9,18.1*,6.2
O=C(CNc1cccc(C(F)(F)F)c1)N/N=C/c1cccc(Br)c1,9.3,4.2,5.6,.,28.6*,4.3
COc1ccc(C=Nn2cnc3c([nH]c4ccccc43)c2=O)cc1COc1ccccn1,.,.,.,3.4,.,.
NC(=S)NN=Cc1ccccc1OC(=O)/C=C/c1ccccc1,.,.,.,0.1,.,.
CN(C(=O)NC1CCCCC1)c1ccccc1,10.2,1.2,-1.6,0.0,-0.8,4.8
O=C(COC(=O)CNS(=O)(=O)c1cc(C(F)(F)F)ccc1Cl)NC1CC1,10.9,-1.0,2.1,.,-1.2,6.7
O=C(Nc1ccccc1)Nc1ccc(NC(=O)c2ccccc2O)cc1,9.2,3.3,-0.9,-2.2,42.0*,1.9
CCCCNC(=O)Cn1nc(Cc2ccncc2)c2ccccc2c1=O,5.7,6.0,9.1,2.7,1.2,2.5
C#Cc1ccc(C(=O)Nc2ccc(N3CCC(C)CC3)c(C(N)=O)c2)cc1,3.3,5.9,2.3,1.8,27.3*,-2.0
C(/C=C/c1ccccc1)=NN1CCN(c2ccccn2)CC1,.,.,.,4.8,.,.
COc1ccc(Nc2cc(Nc3ccc(OC)cc3)ncn2)cc1,9.1,5.6,-13.7,3.2,16.1*,6.7
CC(C)CC(O)(c1ccccc1)C(CN1CCOCC1)c1ccccc1 (centres undefined),4.0,3.0,-2.5,2.9,0.4,16.4
CN(C)c1ccc(C(=O)OCC(=O)Nc2ccc(S(N)(=O)=O)cc2)cc1,-9.9,14.3,4.9,-2.7,2.5,-2.5
CCCCC(=O)NCCc1ccc(OC)cc1,7.1,-5.5,-6.7,0.9,-0.8,4.6
O=C(NC(=S)N(Cc1ccccc1)c1ccccn1)C1CC1,-1.9,4.3,0.2,3.8,17.5*,0.7
Cc1c(N=C(N)N=C(N)Nc2ccc(Br)cc2)c(=O)n(-c2ccccc2)n1C,.,.,.,2.7,.,.
Cc1[nH]c2ccccc2c1C=NNC(=O)c1cc(-c2ccncc2)nc2ccccc12,.,.,.,6.0,.,.
CC[C@H](CO)Oc1cc(NCc2ccc(Cl)c(Cl)c2)c2ncn(C(C)C)c2c1,3.7,15.3,11.8,1.2,-20.2,16.8
CC(=NNS(=O)(=O)c1ccc(C)cc1)c1ccc2c(c1)OCO2,.,.,.,6.1,.,.
CCCCCCc1cc2cc(S(=O)(=O)c3ccc(Cl)cc3)c(=O)oc2cc1O,3.6,12.2,15.1,-299.4,106.1*,7.3
O=C(COc1ccc2ccccc2c1)Nc1cccc(C(=O)Nc2ccccc2C(=O)O)c1,-19.0,-32.4,-43.9,5.0,12.1*,-11.6
CC(C)c1c(C(=O)N/N=C/c2ccc(OCc3ccc(F)cc3)cc2)nnn1-c1nonc1N,9.0,1.7,3.9,.,29.2*,-1.2
O=C(CNC(=O)c1ccc2c(c1)OCCO2)NN=Cc1cccc(Br)c1,.,.,.,2.3,.,.
